CCR6 antagonist: CCR6 receptor antagonists, primary screen, cell-based, CHO-K1, luminescence, beta-arrestin, uHTS. AID 493098, 2011. CHO-K1 CCR6 PathHunter beta-arrestin, CCL20-stimulated. 340,000 tested, 0.49% active. inhibition, % at 20 µM;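 active means compounds whose inhibition of the agonist-driven luminescence signal at 20 µM reaches about 50%, limit read from the data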;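 further: cells stimulated with CCL20 at 14 nM final; plate controls were DMSO with CCL20 for no effect and DMSO without agonist for full effect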
HTR2A ag: mouse Htr2a agonists via beta-arrestin recruitment, primary screen, cell-based, luminescence; CHO-K1 mHTR2A beta-arrestin complementation; percent of 30 µM serotonin response; activation, % at 7.6 µM; 360,000 tested, 0.66% active;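 active means activation above a run cutoff, the mean activation of all tested compounds plus 3 SD, cut at about 14% in these data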;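 further: 0% = plate median of compound wells and 100% = 30 µM serotonin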
Target sequence (P35363 whole entry, looked up): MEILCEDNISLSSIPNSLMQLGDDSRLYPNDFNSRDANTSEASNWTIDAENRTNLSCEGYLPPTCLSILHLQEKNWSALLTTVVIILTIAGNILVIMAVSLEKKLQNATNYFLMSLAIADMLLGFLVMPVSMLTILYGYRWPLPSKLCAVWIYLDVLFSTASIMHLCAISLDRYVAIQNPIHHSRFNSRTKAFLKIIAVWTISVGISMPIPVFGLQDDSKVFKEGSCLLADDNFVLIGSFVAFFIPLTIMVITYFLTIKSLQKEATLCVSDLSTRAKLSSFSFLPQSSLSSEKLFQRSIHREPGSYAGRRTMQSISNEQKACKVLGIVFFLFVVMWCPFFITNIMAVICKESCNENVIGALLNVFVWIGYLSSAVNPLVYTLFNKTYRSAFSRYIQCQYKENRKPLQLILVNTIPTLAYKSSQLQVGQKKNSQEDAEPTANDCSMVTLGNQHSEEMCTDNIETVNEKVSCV
EBI2 antag: EBI2 receptor antagonists, beta-arrestin recruitment, primary screen, cell-based, luminescence, 7a,25-OHC stimulation, uHTS | 360,000 tested, 0.81% active | G-protein coupled receptor 183 (Homo sapiens), P32249 | 7a,25-OHC stimulated | inhibition, % at 5 µM; in the data active means inhibition above about 38%;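 further: enzyme fragment complementation signal reports receptor beta-arrestin coupling in cells; 0% = agonist plus DMSO wells and 100% = wells without agonist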
APJ agonist: agonists of human apelin receptor APJ, primary screen, CHO-K1 cells, PathHunter beta-arrestin, luminescence; 330,000 tested, 0.11% active; 0% DMSO wells, 100% apelin; AID 2520, 2010; activation, % at 20 µM; P35414;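 active means activation more than six SD over the plate average, tested at 20 µM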;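 further: 0% = DMSO alone and 100% = apelin-13 at 10 nM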
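Assay system: CHO-K1 cells stably expressing ProLink-tagged human APJ and arrestin–beta-gal acceptor. Compound dosing: 20 µM single point, 1% DMSO. Times: 16-18 h seeding, 90 min dark compound exposure, 60 min detection. Detection: beta-gal luminescence. Evaluation: APJ–arrestin association signal. Controls: negative DMSO alone, positive Apelin-13 at 10 nM.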
CXCR6 inh: CXCR6 receptor inhibitors, primary screen, cell-based, beta-arrestin, luminescence, CHO-K1 PathHunter, 1536-well. C-X-C chemokine receptor type 6 (Homo sapiens), O00574. inhibition, % at 20 µM. 360,000 tested, 0.36% active; in the data active means inhibition above about 34%, passing the limit was not always enough;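 further: antagonist mode with CXCL16 agonist at 10 nM final; 0% = 10 nM CXCL16 with DMSO and 100% = unstimulated wells without agonist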
APJ antagonist: antagonists of human apelin receptor APJ, primary screen, CHO-K1 cells, beta-arrestin complementation, luminescence; P35414; inhibition, % at 20 µM; 330,000 tested, 0.32% active; AID 2521, 2010;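 active means inhibition above about 40% at 20 µM, limit read from the data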;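 further: cells challenged with 10 nM apelin-13 agonist together with compound; plate controls were apelin-13 plus DMSO wells for no effect and DMSO wells lacking apelin-13 for full effect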
CXCR6 confirm: CXCR6 receptor antagonists, confirmation, cell-based, single concentration, beta-arrestin, luminescence; shares compounds with CXCR6 inh; CHO-K1 CXCR6 PathHunter beta-arrestin; inhibition, % at 20 µM; 700 tested, 65% active;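 active means mean inhibition over four retests above 40%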;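 further: receptor stimulated with 10 nM CXCL16 agonist; beta-galactosidase fragment complementation upon beta-arrestin recruitment to receptor; plate controls were CXCL16 plus DMSO for no effect and DMSO without CXCL16 for full effect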
* hit, by the source's call. Most compounds without a hit are left out; they make up all but 2.2% or so of the library.

How did Cc1ccc(OCC(=O)NNC(=S)NC(=O)C2CC2)c(C)c1 do in these assays?
HTR2A ag: -5; EBI2 antag: 8; APJ agonist: -10; CXCR6 inh: 45*; APJ antagonist: 9; CXCR6 confirm: 41*

Results for CCOC(=O)N1CCN(c2ccc(Cl)c(Cl)c2)CC1 ?
CCR6 antagonist: 12; HTR2A ag: 3; EBI2 antag: -9; APJ agonist: -2; CXCR6 inh: -3; APJ antagonist: 7

What do the screens show for `COc1ccccc1S(=O)(=O)N[C@@H]1CC[C@@H](CCn2cc(C3CC3)nn2)O[C@@H]1CO`?
HTR2A ag: 4; EBI2 antag: -1

What do the screens show for `COc1ccc(Oc2nc(-c3ccncc3)nc3ccccc23)cc1`?
CCR6 antagonist: 4; HTR2A ag: 0; EBI2 antag: 21; APJ agonist: 0; CXCR6 inh: 6; APJ antagonist: -1

Results for COc1ccc(-c2ccccc2)cc1NC(=O)C1(C)CCN1C(=O)C(C)C (centres undefined) ?
HTR2A ag: -5; EBI2 antag: 12; CXCR6 inh: -6

What do the screens show for `O=C1C(=C(I)I)c2ccccc2-c2ccccc21`?
HTR2A ag: -1; EBI2 antag: -21; CXCR6 inh: 43*; CXCR6 confirm: 39

What do the screens show for `Oc1ccc(Cl)c2cccnc12`?
CCR6 antagonist: 66*; HTR2A ag: 2; EBI2 antag: 17; CXCR6 inh: 43*; CXCR6 confirm: 60*

What do the screens show for `COc1ccc(/C(N)=N/OC(=O)c2cccc([N+](=O)[O-])c2)cc1OC`?
CCR6 antagonist: -3; HTR2A ag: 7; EBI2 antag: 5; APJ agonist: 20; CXCR6 inh: -8; APJ antagonist: -38

Results for O=C(CSc1nnc(Cn2c(=O)sc3ccccc32)n1-c1ccccc1)N1CCOCC1 ?
CCR6 antagonist: -3; HTR2A ag: 1; EBI2 antag: 4; APJ agonist: -1; CXCR6 inh: -2; APJ antagonist: -4

Results for C/C(=N\NC(=O)COc1ccc(C(C)(C)C)cc1)c1ccc(-n2ccnc2)cc1 ?
CCR6 antagonist: -2; HTR2A ag: -3; EBI2 antag: 12; APJ agonist: -1; CXCR6 inh: 73*; APJ antagonist: -31; CXCR6 confirm: 6

Results for O=C(Oc1c(Cl)cc(Cl)c2cccnc12)c1ccco1 ?
HTR2A ag: -7; EBI2 antag: 27; APJ agonist: -2; CXCR6 inh: 45*; APJ antagonist: 2; CXCR6 confirm: 70*

What do the screens show for `N#Cc1c(SCC(N)=O)nsc1SCc1ccccc1Cl`?
CCR6 antagonist: 18; HTR2A ag: 4; EBI2 antag: -8; APJ agonist: -4; CXCR6 inh: 83*; APJ antagonist: 1; CXCR6 confirm: 0

What do the screens show for `CCOC(=O)C1CCCN(C(=O)c2cc(C)n(C(C)(C)C)n2)CC1` (centres undefined)?
HTR2A ag: 1; EBI2 antag: 5; CXCR6 inh: -8

How did CN1CCN(c2ccccc2NC(=O)c2ccc(Br)o2)CC1 do in these assays?
CCR6 antagonist: 0; HTR2A ag: -2; EBI2 antag: 6; APJ agonist: -3; CXCR6 inh: -8; APJ antagonist: -2

What do the screens show for `O=C1C(=C(c2ccccc2)N2CCOCC2)Cc2ccccc21`?
HTR2A ag: -6; EBI2 antag: 24; CXCR6 inh: 70*; CXCR6 confirm: 78*

How did CC(Oc1cccc(Cl)c1)C(=O)Nc1nc(-c2ccccn2)cs1 (centres undefined) do in these assays?
CCR6 antagonist: 87*; HTR2A ag: -15; EBI2 antag: -1; APJ agonist: -11; CXCR6 inh: 70*; APJ antagonist: 30; CXCR6 confirm: 78*

How did COc1ccc(-c2nn(C)c(=O)c3ccccc23)cc1NC(=O)Cn1nc(C)c2ccccc2c1=O do in these assays?
CCR6 antagonist: 66*; HTR2A ag: -9; EBI2 antag: 12; APJ agonist: -10; CXCR6 inh: 37*; APJ antagonist: 37; CXCR6 confirm: 47*

How did Cc1cc(C)cc(N2C(=O)CC(Sc3nnnn3-c3ccccc3)C2=O)c1 (centres undefined) do in these assays?
HTR2A ag: 3; EBI2 antag: 1; APJ agonist: -1; CXCR6 inh: 87*; APJ antagonist: -18; CXCR6 confirm: 75*

What do the screens show for `C=C1C(=O)C23CCC4C(C)(C(=O)OC)CCCC4(C)C2CCC1(O)C3` (centres undefined)?
CCR6 antagonist: 86*; HTR2A ag: -7; EBI2 antag: 78*; CXCR6 inh: 79*; CXCR6 confirm: 89*

Results for CCCOc1ccc(C(=O)NNC(=S)NC(=O)c2cc(-c3ccc(Cl)cc3)nc3ccccc23)cc1 ?
CCR6 antagonist: 43; HTR2A ag: 1; EBI2 antag: 14; APJ agonist: -8; CXCR6 inh: 45*; APJ antagonist: 30; CXCR6 confirm: 37

What do the screens show for `Clc1ccc(-c2nc3c4ccccc4ccn3c2Cc2ccccc2)cc1`?
HTR2A ag: -1; EBI2 antag: 11; CXCR6 inh: 44*; CXCR6 confirm: 10

Results for O=C(COc1ccc(F)cc1Cl)Nc1nc(-c2ccccn2)cs1 ?
HTR2A ag: -5; EBI2 antag: -4; APJ agonist: -3; CXCR6 inh: 46*; APJ antagonist: 8; CXCR6 confirm: 38

How did CC(C)(C)c1ccc(OCC(=O)Nc2ccncc2)cc1 do in these assays?
CCR6 antagonist: -3; HTR2A ag: 1; EBI2 antag: -1; APJ agonist: -2; CXCR6 inh: 41*; APJ antagonist: -2; CXCR6 confirm: 16

Results for O=C(C=Cc1ccccn1)c1ccccc1O ?
CCR6 antagonist: 74*; HTR2A ag: -2; EBI2 antag: -10; CXCR6 inh: 57*; CXCR6 confirm: 60*

Results for Cc1ccc2nc(-c3ccc(Cl)cc3)c(Cc3ccccn3)n2c1 ?
HTR2A ag: -2; EBI2 antag: 4; CXCR6 inh: 6

What do the screens show for `O=C(NCc1ccc(F)cc1)c1cc(C2CCCN(C(=O)C3CCCCC3)C2)on1` (centres undefined)?
HTR2A ag: 1; EBI2 antag: 3; CXCR6 inh: 7

What do the screens show for `Cc1ccc(SCC(=O)NC(=O)NCCC(C)C)c(C)c1`?
CCR6 antagonist: 8; HTR2A ag: 3; EBI2 antag: 5; APJ agonist: -2; CXCR6 inh: -3; APJ antagonist: -18

Screening results deposited in PubChem BioAssay by several laboratories.
